Laboratory results: ChEMBL document CHEMBL4765495, “Semisynthesis and Biological Evaluation of Platencin Thioether Derivatives: Dual FabF and FabH Inhibitors against MRSA” (ACS Med Chem Lett, 2021)
Values after ≈ are worked out from the molar mass of the structure shown. Active and inactive are the calls of the source. The rule behind the calls is not given here.

What was measured:
Staphylococcus aureus [1] = assay: Antibacterial activity against Staphylococcus aureus ATCC 29213 assessed as inhibition of bacterial growth measured after 16 hrs by agar plate dilution method; type: functional
How it was run: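 MIC determined by plate dilution against the reference strain; values from at least two independent experiments.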

Staphylococcus aureus [2] = assay: Antibacterial activity against methicillin sensitive Staphylococcus aureus assessed as inhibition of bacterial growth measured after 16 hrs by agar plate dilution method; type: functional
How it was run: (§1)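 Clinical MSSA and MRSA strains isolated from local hospitals; MIC determined by plate dilution; data from at least two independent experiments.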

Staphylococcus aureus [3] = assay: Antibacterial activity against methicillin resistant Staphylococcus aureus assessed as inhibition of bacterial growth measured after 16 hrs by agar plate dilution method; type: functional; how it was run: as §1
[4] = molecular target: T1, 3-oxoacyl-[acyl-carrier-protein] synthase 2 (Staphylococcus aureus) (UniProt Q5TKS0); assay: Binding affinity to His6-tagged Staphylococcus aureus FabF expressed in Escherichia coli BL21 (DE3) assessed as decrease in melting temperature at 10 uM by SYPRO orange based differential scanning fluorimetry
T1 sequence (whole entry): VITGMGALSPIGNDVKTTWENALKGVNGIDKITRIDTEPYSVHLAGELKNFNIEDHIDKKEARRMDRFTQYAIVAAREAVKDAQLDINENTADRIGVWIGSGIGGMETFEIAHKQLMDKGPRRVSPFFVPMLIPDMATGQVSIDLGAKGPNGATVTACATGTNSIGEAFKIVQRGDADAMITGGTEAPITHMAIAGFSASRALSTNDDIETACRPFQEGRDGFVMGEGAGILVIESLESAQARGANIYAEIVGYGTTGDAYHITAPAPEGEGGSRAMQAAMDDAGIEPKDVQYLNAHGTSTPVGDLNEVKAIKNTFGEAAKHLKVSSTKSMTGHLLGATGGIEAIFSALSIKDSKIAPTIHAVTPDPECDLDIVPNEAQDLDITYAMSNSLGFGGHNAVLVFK
How it was run: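 S. aureus FabF melting curves were measured by DSF in 20 mM HEPES, 180 mM NaCl, pH 7.5, a buffer selected by screening seven buffers. ΔTm was derived from the melting-temperature shift caused by ligand; n = 4.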

Escherichia coli [5] = assay: Binding affinity to His6-tagged Escherichia coli FabH expressed in Escherichia coli BL21 (DE3) assessed as decrease in melting temperature at 10 uM by SYPRO orange based differential scanning fluorimetry
How it was run: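 Purified E. coli FabH melting curves were recorded with and without ligand by thermal-shift fluorometry in 1.0 M Tris-HCl, pH 6.8, a buffer chosen from seven screened. ΔTm was taken from the Tm shift; n = 4.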

Staphylococcus aureus [6] = assay: Antibacterial activity against methicillin resistant Staphylococcus aureus infected in C57BL/6J mouse model of peritonitis assessed as mouse survival by measuring number of mouse at 10 mg/kg, ip administered at 1 and 5 hrs post infection relative to control; type: functional
How it was run: (§2)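 Female C57BL/6J mice infected intraperitoneally with 1.5–2.0 × 10^7 CFU MRSA in 5% w/v hog gastric mucin; n = 5 per group; intraperitoneal treatment at 10 mg/kg at 1 and 5 h post-infection; vancomycin 10 mg/kg as control; survival and kidney bacterial load recorded.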

Staphylococcus aureus [7] = assay: Antibacterial activity against methicillin resistant Staphylococcus aureus infected in C57BL/6J mouse model of peritonitis assessed as bacterial load in kidney at 10 mg/kg, ip administered at 1 and 5 hrs post infection; type: functional, organism-based; how it was run: as §2
Staphylococcus aureus [8] = assay: Antibacterial activity against methicillin, macrolide, lincomycin, telithromycin, cipro-bay resistant Staphylococcus aureus assessed as bacterial growth inhibition; type: functional
Staphylococcus aureus [9] = assay: Antibacterial activity against macrolide, lincomycin, telithromycin resistant and cipro-bay susceptible, methicillin-resistant Staphylococcus aureus assessed as bacterial growth inhibition; type: functional
Staphylococcus aureus [10] = assay: Antibacterial activity against methicillin, fusidic-acid, macrolide resistant and lincomycin, telithromycin, cipro-bay susceptible Staphylococcus aureus assessed as bacterial growth inhibition; type: functional
Staphylococcus aureus [11] = assay: Antibacterial activity against methicillin resistant and macrolide, lincomycin, telithromycin, cipro-bay susceptible Staphylococcus aureus assessed as bacterial growth inhibition; type: functional
Enterococcus faecalis = assay: Antibacterial activity against Enterococcus faecalis ATCC 29212 assessed as inhibition of bacterial growth measured after 16 hrs by agar plate dilution method; type: functional
[12] = Inhibition of Staphylococcus aureus FabB/FabF
[13] = Inhibition of Staphylococcus aureus FabH
Staphylococcus aureus [14] = assay: Inhibition of Staphylococcus aureus FabH A81V/A111T mutant assessed as bacterial growth inhibition measured after 18 hrs by resazurin dye based broth dilution assay
How it was run: (§3)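 S. aureus strains carrying point mutations in the FabH active site; MIC determined by broth dilution; data from at least two independent experiments.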

Staphylococcus aureus [15] = assay: Inhibition of Staphylococcus aureus FabH A81V mutant assessed as bacterial growth inhibition measured after 18 hrs by resazurin dye based broth dilution assay; how it was run: as §3
Staphylococcus aureus [16] = assay: Antibacterial activity against methicillin resistant Staphylococcus aureus assessed as inhibition of bacterial growth measured after 18 hrs in presence of 10% human serum by resazurin dye based broth dilution assay; type: functional
Escherichia coli [17] = assay: Antibacterial activity against Escherichia coli harboring delta tolC mutant assessed as inhibition of bacterial growth measured after 16 hrs by agar plate dilution method; type: functional
[18] = Binding affinity to His6-tagged Escherichia coli FabF C163Q mutant expressed in Escherichia coli BL21 (DE3) assessed as binding constant measured after 200 sec by isothermal titration calorimetry
How it was run: (§4)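 Ligands were dissolved in PBS (10 mM, pH 7.4) and titrated into E. coli FabF(C163Q) in the same buffer. Protein was at 12 or 14 μM and ligand at 250 μM. Thermodynamic parameters (ΔH, ΔS, ΔG, Kd, n) were calculated from the heat of binding. Runs were done at least three times; one representative run was used.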

Escherichia coli [19] = assay: Binding affinity to His6-tagged Escherichia coli FabF C163Q mutant expressed in Escherichia coli BL21 (DE3) assessed as stoichiometry ratio measured after 200 sec by isothermal titration calorimetry; how it was run: as §4
Escherichia coli [20] = assay: Binding affinity to His6-tagged Escherichia coli FabF C163Q mutant expressed in Escherichia coli BL21 (DE3) assessed as change in enthalpy measured after 200 sec by isothermal titration calorimetry; how it was run: as §4
Escherichia coli [21] = assay: Binding affinity to His6-tagged Escherichia coli FabF C163Q mutant expressed in Escherichia coli BL21 (DE3) assessed as change in entropy measured after 200 sec by isothermal titration calorimetry; how it was run: as §4
Escherichia coli [22] = assay: Binding affinity to His6-tagged Escherichia coli FabF C163Q mutant expressed in Escherichia coli BL21 (DE3) assessed Gibbs free energy change measured after 200 sec by isothermal titration calorimetry; how it was run: as §4
Staphylococcus aureus [23] = assay: Antibacterial activity against methicillin resistant Staphylococcus aureus infected in C57BL/6J mouse model of peritonitis assessed as mouse survival at 10 mg/kg, ip administered at 1 and 5 hrs post infection; type: functional, organism-based; how it was run: as §2
Staphylococcus aureus [24] = assay: Antibacterial activity against methicillin resistant Staphylococcus aureus infected in C57BL/6J mouse model of peritonitis assessed as mouse survival when infected with 2.5x10^7 CFU bacteria at 10 mg/kg, ip administered at 1 and 5 hrs post infection; type: functional, organism-based
How it was run: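 Female C57BL/6J mice given a higher intraperitoneal MRSA inoculum of 2.5 × 10^7 CFU; intraperitoneal treatment at 1 and 5 h post-infection; survival recorded.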

C=CCSC1=C[C@]23CCC(C[C@H]2[C@](C)(CCC(=O)Nc2c(O)ccc(C(=O)O)c2O)C1=O)C(=C)C3 (single isomer, unassigned)
MIC (Staphylococcus aureus [1]): 2 µg/mL (≈ 4.02 µM)
MIC (Staphylococcus aureus [2]): 1 µg/mL (≈ 2.01 µM)
MIC (Staphylococcus aureus [3]): 1 µg/mL (≈ 2.01 µM)
Activity [4]: Active
Activity (Escherichia coli [5]): Active
Activity (Staphylococcus aureus [6]): 80%
Activity (Staphylococcus aureus [7]): Active

C=C1[C@H]2CC[C@@]3(C=CC(=O)[C@@](C)(CCC(=O)Nc4c(O)ccc(C(=O)O)c4O)[C@@H]3C2)[C@H]1O [PLATENCIN A3]
MIC (Staphylococcus aureus [8]): 8 µg/mL (≈ 18.1 µM)
MIC (Staphylococcus aureus [9]): 8 µg/mL (≈ 18.1 µM)
MIC (Staphylococcus aureus [10]): 8 µg/mL (≈ 18.1 µM)
MIC (Staphylococcus aureus [11]): 8 µg/mL (≈ 18.1 µM)

C=C1C[C@@]23C=CC(=O)[C@@](C)(CCC(=O)Nc4c(O)ccc(C(=O)O)c4O)[C@@H]2C[C@@H]1CC3 [PLATENCIN]
MIC (Enterococcus faecalis): 2 µg/mL (≈ 4.7 µM)
IC50 [12]: 4.6 µM
IC50 [13]: 9.2 µM
MIC (Staphylococcus aureus [1]): 1 µg/mL (≈ 2.35 µM)
MIC (Staphylococcus aureus [2]): 1 µg/mL (≈ 2.35 µM)
MIC (Staphylococcus aureus [3]): 1 µg/mL (≈ 2.35 µM)
MIC (Staphylococcus aureus [14]): 32 µg/mL (≈ 75.2 µM)
MIC (Staphylococcus aureus [15]): > 32 µg/mL
MIC (Staphylococcus aureus [16]): 8 µg/mL
MIC (Escherichia coli [17]): 4 µg/mL (≈ 9.4 µM)
Activity [4]: Active
Activity (Escherichia coli [5]): Active
Kd [18]: 0.027 µM
Ratio (Escherichia coli [19]): 1.12
deltaH (Escherichia coli [20]): -2.84 kcal/mol
-TdeltaS (Escherichia coli [21]): -7.44 kcal/mol
deltaG (Escherichia coli [22]): -10.3 kcal/mol
Activity (Staphylococcus aureus [23]): Active
Activity (Staphylococcus aureus [7]): Active
Activity (Staphylococcus aureus [24]): inactive
